Data: ChEMBL document CHEMBL4312019, “Design, synthesis, and evaluation of compounds capable of reducing Pseudomonas aeruginosa virulence” (Eur J Med Chem, 2020)
≈ marks a conversion by molar mass, not a printed value. Calls of active or inactive are those of the source. No cut-off for these calls is given here.

Key:
[1] = target: Sodium-dependent noradrenaline transporter (Homo sapiens) (UniProt P23975); assay: Displacement of [3H]-Nisoxetine from human recombinant NET receptor expressed in stable HEK cells incubated for 90 mins by microbeta scintillation counting method; type: cell-based
Chain of Sodium-dependent noradrenaline transporter (Homo sapiens) (P23975 whole entry): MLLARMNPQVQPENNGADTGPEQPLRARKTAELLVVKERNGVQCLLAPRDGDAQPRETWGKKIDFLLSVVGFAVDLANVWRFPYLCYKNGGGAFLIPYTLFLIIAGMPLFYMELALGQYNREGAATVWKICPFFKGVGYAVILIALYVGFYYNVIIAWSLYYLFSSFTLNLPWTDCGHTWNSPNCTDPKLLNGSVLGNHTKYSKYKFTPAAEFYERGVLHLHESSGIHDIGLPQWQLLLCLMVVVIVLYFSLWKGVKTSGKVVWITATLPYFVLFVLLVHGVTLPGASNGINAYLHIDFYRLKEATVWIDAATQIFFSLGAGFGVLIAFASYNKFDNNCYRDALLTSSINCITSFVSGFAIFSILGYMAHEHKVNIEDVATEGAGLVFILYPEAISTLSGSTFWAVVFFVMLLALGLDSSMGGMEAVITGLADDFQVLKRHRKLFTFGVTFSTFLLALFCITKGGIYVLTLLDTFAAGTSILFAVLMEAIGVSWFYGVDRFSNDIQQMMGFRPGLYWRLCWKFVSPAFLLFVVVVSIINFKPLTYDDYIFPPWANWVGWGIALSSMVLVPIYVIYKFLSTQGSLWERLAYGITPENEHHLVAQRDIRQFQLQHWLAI

[2] = target: Muscarinic acetylcholine receptor M4 (Homo sapiens) (UniProt P08173); assay: Displacement of [3H]-QNB/[3H]-NMS from human recombinant muscarinic acetylcholine M4 receptor expressed in stable CHO cells incubated for 90 mins by microbeta scintillation counting method; type: cell-based
Chain of Muscarinic acetylcholine receptor M4 (Homo sapiens) (P08173 whole entry): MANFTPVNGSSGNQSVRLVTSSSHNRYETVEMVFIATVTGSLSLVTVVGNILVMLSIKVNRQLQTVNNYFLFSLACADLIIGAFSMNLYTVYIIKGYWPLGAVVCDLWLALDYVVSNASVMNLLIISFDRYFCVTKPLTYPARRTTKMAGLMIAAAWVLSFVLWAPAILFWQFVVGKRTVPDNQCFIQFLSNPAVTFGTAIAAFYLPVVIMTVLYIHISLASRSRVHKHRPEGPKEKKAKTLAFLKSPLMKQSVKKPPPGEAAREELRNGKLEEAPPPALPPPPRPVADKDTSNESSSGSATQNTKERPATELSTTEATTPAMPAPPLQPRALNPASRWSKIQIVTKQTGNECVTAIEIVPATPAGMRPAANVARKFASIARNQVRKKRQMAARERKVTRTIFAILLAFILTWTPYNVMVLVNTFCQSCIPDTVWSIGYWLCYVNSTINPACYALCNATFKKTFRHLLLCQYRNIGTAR

[3] = target: Sodium-dependent dopamine transporter (Homo sapiens) (UniProt Q01959); assay: Displacement of [3H]-Win35428 from human recombinant DAT receptor expressed in stable HEK cells incubated for 90 mins by microbeta scintillation counting method; type: cell-based
Chain of Sodium-dependent dopamine transporter (Homo sapiens) (Q01959 whole entry): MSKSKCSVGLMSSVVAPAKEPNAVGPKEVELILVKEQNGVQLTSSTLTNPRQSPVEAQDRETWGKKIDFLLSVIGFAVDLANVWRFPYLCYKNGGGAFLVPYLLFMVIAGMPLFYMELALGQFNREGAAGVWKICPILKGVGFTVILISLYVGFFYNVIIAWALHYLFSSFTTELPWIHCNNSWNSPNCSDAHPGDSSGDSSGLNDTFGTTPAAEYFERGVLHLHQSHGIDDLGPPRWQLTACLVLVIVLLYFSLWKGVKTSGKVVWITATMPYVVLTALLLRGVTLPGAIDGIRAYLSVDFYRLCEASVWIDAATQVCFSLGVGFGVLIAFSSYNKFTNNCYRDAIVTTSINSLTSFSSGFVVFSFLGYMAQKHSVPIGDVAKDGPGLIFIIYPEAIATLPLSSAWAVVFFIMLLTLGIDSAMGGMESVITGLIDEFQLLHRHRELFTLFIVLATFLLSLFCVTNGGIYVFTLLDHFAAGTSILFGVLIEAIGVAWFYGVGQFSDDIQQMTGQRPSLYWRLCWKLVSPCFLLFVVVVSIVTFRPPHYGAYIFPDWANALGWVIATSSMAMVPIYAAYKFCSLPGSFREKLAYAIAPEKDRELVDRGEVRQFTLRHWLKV

[4] = target: GABA-A receptor; anion channel (Rattus norvegicus) (UniProt O09028+P15431+P18506+P18508+P19969+P20236+P23574+P23576+P28471+P28473+P30191+P62813+P63079+P63138+Q91ZM7+Q9ES14); assay: Displacement of [3H]-Muscimol from GABAA receptor in rat brain incubated for 90 mins by microbeta scintillation counting method; type: tissue-based
[5] = target: Kappa-type opioid receptor (Homo sapiens) (UniProt P41145); assay: Displacement of [3H]-U69593 from human recombinant KOR receptor expressed in stable HEK cells incubated for 90 mins by microbeta scintillation counting method; type: cell-based
Chain of Kappa-type opioid receptor (Homo sapiens) (P41145 whole entry): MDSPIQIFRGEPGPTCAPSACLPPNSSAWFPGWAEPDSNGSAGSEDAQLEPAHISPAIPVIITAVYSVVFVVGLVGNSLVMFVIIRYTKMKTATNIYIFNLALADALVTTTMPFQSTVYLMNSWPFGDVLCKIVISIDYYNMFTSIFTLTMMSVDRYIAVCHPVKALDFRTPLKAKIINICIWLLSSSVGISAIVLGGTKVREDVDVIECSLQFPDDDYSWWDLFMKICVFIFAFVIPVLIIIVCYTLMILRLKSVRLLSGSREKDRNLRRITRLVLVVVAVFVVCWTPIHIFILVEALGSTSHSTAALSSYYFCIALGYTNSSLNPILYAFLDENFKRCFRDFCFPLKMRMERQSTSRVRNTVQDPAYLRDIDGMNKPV

Rattus norvegicus [6] = organism: Rattus norvegicus; assay: Displacement of [3H]-PK11195 from PBR in rat brain incubated for 90 mins by microbeta scintillation counting method; type: tissue-based
[7] = target: 5-hydroxytryptamine receptor 1B (Homo sapiens) (UniProt P28222); assay: Displacement of [3H]-5-CT from human recombinant 5HT1B receptor expressed in stable HEK cells at 10 uM incubated for 90 mins by microbeta scintillation counting method; type: cell-based
Chain of 5-hydroxytryptamine receptor 1B (Homo sapiens) (P28222 whole entry): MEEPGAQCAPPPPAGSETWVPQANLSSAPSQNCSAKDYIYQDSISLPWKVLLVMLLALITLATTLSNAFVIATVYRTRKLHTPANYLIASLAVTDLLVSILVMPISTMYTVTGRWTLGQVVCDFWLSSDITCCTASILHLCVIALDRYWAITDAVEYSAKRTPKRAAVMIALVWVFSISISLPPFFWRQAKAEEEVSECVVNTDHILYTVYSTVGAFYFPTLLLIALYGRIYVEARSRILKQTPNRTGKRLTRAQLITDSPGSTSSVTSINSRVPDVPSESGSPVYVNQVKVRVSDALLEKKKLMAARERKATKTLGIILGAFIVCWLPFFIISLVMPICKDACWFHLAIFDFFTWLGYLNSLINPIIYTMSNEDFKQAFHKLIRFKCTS
How it was run: (§1)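 Primary radioligand binding screen run by the NIMH Psychoactive Drug Screening Program, with one test level of 10 μM. The read-out was inhibition of radioligand binding at each receptor.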

Rattus norvegicus [8] = organism: Rattus norvegicus; assay: Displacement of [3H]-Flunitrazepam from BZP receptor in rat brain at 10 uM incubated for 90 mins by microbeta scintillation counting method; type: tissue-based; how it was run: as §1
[9] = target: D(1A) dopamine receptor (Homo sapiens) (UniProt P21728); assay: Displacement of [3H]-SCH23390 from human recombinant dopamine D1 receptor expressed in HEKT cells incubated for 90 mins by microbeta scintillation counting method; type: cell-based
Chain of D(1A) dopamine receptor (Homo sapiens) (P21728 whole entry): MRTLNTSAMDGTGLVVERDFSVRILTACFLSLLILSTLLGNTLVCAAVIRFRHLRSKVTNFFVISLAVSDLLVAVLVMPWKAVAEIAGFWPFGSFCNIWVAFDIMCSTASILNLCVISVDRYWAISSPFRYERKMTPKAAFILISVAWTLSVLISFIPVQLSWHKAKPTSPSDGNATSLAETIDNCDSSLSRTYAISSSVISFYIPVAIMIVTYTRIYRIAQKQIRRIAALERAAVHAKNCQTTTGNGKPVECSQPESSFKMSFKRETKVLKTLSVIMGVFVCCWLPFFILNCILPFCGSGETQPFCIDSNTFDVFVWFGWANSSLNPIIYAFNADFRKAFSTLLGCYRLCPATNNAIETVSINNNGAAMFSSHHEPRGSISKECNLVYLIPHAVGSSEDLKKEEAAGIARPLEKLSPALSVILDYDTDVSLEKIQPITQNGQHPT

[10] = target: Muscarinic acetylcholine receptor M5 (Homo sapiens) (UniProt P08912); assay: Displacement of [3H]-QNB/[3H]-NMS from human recombinant muscarinic acetylcholine M5 receptor expressed in stable CHO cells incubated for 90 mins by microbeta scintillation counting method; type: cell-based
Chain of Muscarinic acetylcholine receptor M5 (Homo sapiens) (P08912 whole entry): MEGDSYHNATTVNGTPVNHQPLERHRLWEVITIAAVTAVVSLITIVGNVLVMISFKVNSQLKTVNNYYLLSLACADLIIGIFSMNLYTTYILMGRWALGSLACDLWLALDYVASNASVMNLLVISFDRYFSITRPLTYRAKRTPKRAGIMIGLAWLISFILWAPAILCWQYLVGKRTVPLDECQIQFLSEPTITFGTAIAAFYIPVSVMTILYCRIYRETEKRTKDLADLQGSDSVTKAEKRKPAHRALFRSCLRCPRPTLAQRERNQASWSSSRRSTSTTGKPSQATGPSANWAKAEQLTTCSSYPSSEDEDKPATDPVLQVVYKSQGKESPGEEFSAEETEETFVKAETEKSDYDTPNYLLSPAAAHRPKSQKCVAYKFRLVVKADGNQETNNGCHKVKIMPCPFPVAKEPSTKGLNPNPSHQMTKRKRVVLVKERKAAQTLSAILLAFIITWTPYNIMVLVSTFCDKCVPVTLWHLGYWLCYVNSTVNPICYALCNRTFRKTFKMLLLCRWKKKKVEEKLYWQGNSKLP

[11] = target: Beta-1 adrenergic receptor (Homo sapiens) (UniProt P08588); assay: Displacement of [125I]-pindolol from recombinant human beta1 adrenergic receptor expressed in CHO Flp-In cells incubated for 90 mins by microbeta scintillation counting method; type: cell-based
Chain of Beta-1 adrenergic receptor (Homo sapiens) (P08588 whole entry, looked up): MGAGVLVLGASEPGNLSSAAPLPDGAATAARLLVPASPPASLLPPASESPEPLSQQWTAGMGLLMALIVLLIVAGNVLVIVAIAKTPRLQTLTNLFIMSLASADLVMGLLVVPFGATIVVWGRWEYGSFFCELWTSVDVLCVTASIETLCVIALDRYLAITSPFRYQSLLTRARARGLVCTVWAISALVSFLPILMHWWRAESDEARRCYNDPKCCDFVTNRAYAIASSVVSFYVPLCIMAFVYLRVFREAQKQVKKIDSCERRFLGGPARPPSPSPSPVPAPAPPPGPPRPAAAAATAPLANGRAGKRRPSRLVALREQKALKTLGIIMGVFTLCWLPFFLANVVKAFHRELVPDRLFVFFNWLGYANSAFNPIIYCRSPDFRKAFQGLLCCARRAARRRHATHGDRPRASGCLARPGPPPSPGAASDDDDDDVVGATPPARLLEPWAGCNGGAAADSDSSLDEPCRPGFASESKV

NIH3T3 = assay: Cytotoxicity against mouse NIH/3T3 cells measured after 48 hrs by MTT assay; type: cell-based; conditions: NIH3T3, 48 h

What does the source list for `Cn1c2cccc(=O)c-2nc2ccccc21` [PYOCYANIN]?
inhibition [1]: inactive; inhibition [2]: inactive; inhibition [3]: inactive; inhibition [4]: inactive; inhibition [5]: inactive; inhibition (Rattus norvegicus [6]): inactive; inhibition [7]: inactive; inhibition (Rattus norvegicus [8]): inactive; inhibition [9]: inactive; inhibition [10]: inactive; inhibition [11]: inactive; IC50 (NIH3T3): 3.54 µg/mL (≈ 16.8 µM)
